Measurements taken from ChEMBL document CHEMBL1148768, “Nitrated indenoisoquinolines as topoisomerase I inhibitors: a systematic study and optimization” (2007).

What was measured:
Format in all cases: functional
SF-539 = assay: Cytotoxicity against human SF539 cells
Summary of the method: (§1)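 Read-out is growth inhibition of human cancer cell lines. GI50 is taken as the compound concentration giving 50% growth inhibition.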

HCT-116 = assay: Cytotoxicity against human HCT116 cells; summary of the method: as §1
UACC-62 = assay: Cytotoxicity against human UACC62 cells; summary of the method: as §1
OVCAR-3 = assay: Cytotoxicity against human OVCAR-3 cells
HOP-62 = assay: Cytotoxicity against human HOP62 cells; summary of the method: as §1
DU-145 = assay: Cytotoxicity against human DU145 cells; summary of the method: as §1
SN12C = assay: Cytotoxicity against human SN12C cells; summary of the method: as §1
MDA-MB-435 = assay: Cytotoxicity against human MDA-MB-435 cells

| SMILES | GI50 (SF-539) | GI50 (HCT-116) | GI50 (UACC-62) | GI50 (OVCAR-3) | GI50 (HOP-62) | GI50 (DU-145) | GI50 (SN12C) | GI50 (MDA-MB-435) |
| --- | --- | --- | --- | --- | --- | --- | --- | --- |
| [N-]=[N+]=NCCCn1c2c(c3ccc([N+](=O)[O-])cc3c1=O)C(=O)c1ccccc1-2 | 79400 nM |  |  |  |  |  |  |  |
| O=C1c2ccccc2-c2c1c1ccccc1c(=O)n2CCCn1ccnc1 |  | 1410 nM | 790 nM | 1660 nM | 2690 nM | 1410 nM | 1660 nM |  |
| NCCCn1c2c(c3ccccc3c1=O)C(=O)c1ccccc1-2 | 250 nM | 180 nM | 260 nM | 1380 nM |  | 220 nM | 160 nM | 780 nM |
| O=C1c2ccccc2-c2c1c1ccccc1c(=O)n2CCCN1CCOCC1 | 3470 nM |  | 5370 nM | 16600 nM | 3720 nM | 7240 nM | 21400 nM | > 100000 nM |
| O=C1c2ccccc2-c2c1c1ccc([N+](=O)[O-])cc1c(=O)n2CCCN1CCOCC1 | 95 nM | 38 nM | 380 nM |  | 21 nM | 85 nM | 309 nM | 1230 nM |
| COc1ccc2c(c1)C(=O)c1c-2n(CCCN2CCOCC2)c(=O)c2ccccc12 | 1950 nM | 1260 nM | 1580 nM | 2690 nM | 1410 nM | 2290 nM | 4070 nM | 4680 nM |
| COc1ccc2c(c1)C(=O)c1c-2n(CCCNCCO)c(=O)c2cc([N+](=O)[O-])ccc12 | < 10 nM |  | < 10 nM | < 10 nM | < 10 nM | < 10 nM | 12 nM | < 10 nM |
| COc1ccc2c(c1)C(=O)c1c-2n(CCCNCCO)c(=O)c2ccccc12 | 112 nM | 44 nM | 550 nM | 417 nM | 26 nM | 55 nM | 158 nM | 389 nM |
| COc1ccc2c(c1)C(=O)c1c-2n(CCCN(C)C)c(=O)c2cc([N+](=O)[O-])ccc12 | < 10 nM | < 10 nM | < 10 nM | 28 nM | < 10 nM | < 10 nM | < 10 nM | < 10 nM |
| COc1ccc2c(c1)C(=O)c1c-2n(CCCI)c(=O)c2cc([N+](=O)[O-])ccc12 | 58 nM | 46 nM | 148 nM | 3020 nM |  | 34 nM | 309 nM | 1480 nM |
| NCCCn1c2c(c3ccc([N+](=O)[O-])cc3c1=O)C(=O)c1ccccc1-2 | 302 nM |  |  |  |  |  |  |  |
| COc1ccc2c(c1)C(=O)c1c-2n(CCCN=[N+]=[N-])c(=O)c2ccccc12 | 44700 nM | 26900 nM | 75900 nM | 52500 nM | 33900 nM | 61700 nM | > 100000 nM | 64600 nM |
| COc1ccc2c(c1)C(=O)c1c-2n(CCCN)c(=O)c2ccccc12 | 38 nM | < 10 nM |  | 28 nM | < 10 nM | 14 nM | < 10 nM | 59 nM |
| COc1ccc2c(c1)C(=O)c1c-2n(CCCN(C)C)c(=O)c2ccccc12 | 240 nM | 102 nM | 1000 nM | 427 nM | 78 nM | 257 nM | 245 nM | 617 nM |
| COc1ccc2c(c1)C(=O)c1c-2n(CCCn2ccnc2)c(=O)c2ccccc12 | 178 nM | 110 nM | 71 nM | 1660 nM | 56 nM | 204 nM | 676 nM | 646 nM |
| [N-]=[N+]=NCCCn1c2c(c3ccccc3c1=O)C(=O)c1ccccc1-2 |  |  |  |  |  | 29500 nM |  |  |
| O=C1c2ccccc2-c2c1c1ccc([N+](=O)[O-])cc1c(=O)n2CCCBr | > 100000 nM | 3470 nM |  |  |  |  |  |  |
| COc1ccc2c(c1)C(=O)c1c-2n(CCCN2CCOCC2)c(=O)c2cc([N+](=O)[O-])ccc12 |  | < 10 nM | < 10 nM | < 10 nM | < 10 nM |  | < 10 nM | < 10 nM |
| O=C1c2ccccc2-c2c1c1ccc([N+](=O)[O-])cc1c(=O)n2CCCNCCO | > 100000 nM | 27 nM | 200 nM | 1350 nM | 31 nM | > 100000 nM | 229 nM | 1070 nM |
| COc1ccc2c(c1)C(=O)c1c-2n(CCCn2ccnc2)c(=O)c2cc([N+](=O)[O-])ccc12 | < 10 nM | < 10 nM | < 10 nM | 20 nM | < 10 nM | < 10 nM | < 10 nM | < 10 nM |
| O=C1c2ccccc2-c2c1c1ccccc1c(=O)n2CCCNCCO | 550 nM |  | 178 nM | 550 nM | 195 nM | 174 nM | 269 nM | 490 nM |
| COc1ccc2c(c1)C(=O)c1c-2n(CCCN)c(=O)c2cc([N+](=O)[O-])ccc12 |  | < 10 nM |  |  |  |  |  |  |
| COc1cc2c3c(n(C)c(=O)c2cc1OC)-c1cc2c(cc1C3=O)OCO2 |  | 35000 nM | 4200 nM |  | 1300 nM | 37000 nM | 68000 nM | 96000 nM |
